JMJD2C inh: blocks human GASC-1 demethylase activity. GST-JMJD2C(1-420) H3K9me3 demethylation, DELFIA europium. inhibition, % at 2.35 µM. hit rate 0.069% among 330,000. AID 2099;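 active = more than half of a compound's replicate wells show inhibition beyond 50%, single wells judged on their own value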;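 also: signal counts dimethyl H3K9 product captured on neutravidin plate; 0% = median of DMSO wells and 100% = 0.3 times that DMSO median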
Arr AP2 block: human beta-arrestin and AP2 interaction inhibition; FITC-arrestin peptide / GST-AP2 beads, flow cytometry; AP2 beta2 appendage carries R879A mutation; inhibition, % at 10 µM; hit rate 0.31% among 340,000;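 active = inhibition above a set limit, near 3 SD of compounds lacking own fluorescence, cut at about 54% in these data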;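 also: plate controls were DMSO wells for no effect and 5 µM unlabelled arrestin peptide for full effect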
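System: GST-AP2 R879A bound to glutathione beads, E. coli-expressed. Also added: 50 nM FITC-arrestin peptide. Schedule: compound with beads 12 min RT, then probe 1 h RT. Signal: bead flow cytometry, FITC channel. Read-out basis: percent response.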
LANA-H2B inh: blocks KSHV LANA binding to histone H2A/H2B | Q9QR71 | cell-free LANA-H2A/H2B peptide, fluorescence polarization | inhibition, % (concentration not given with the values) | hit rate 0.6% among 320,000 | AID 2629; in the data active = inhibition mostly above about 10%, no sharp cut-off; inactive = mostly below about 6.7%
HDAC3 inhib: human HDAC3 inhibition. O15379. recombinant HDAC3, fluorogenic peptide/trypsin coupled, fluorescence. inhibition, % at 8.3 µM. hit rate 0.15% among 320,000. AID 2718; in the data active = inhibition above about 26%, passing the limit was not always enough
T cell HTS: modulates CD8 T cell binding to vesicles; 2C CD8+ T cell-vesicle binding, flow cytometry; stronger effect = lower value; response (vesicle binding), % at 7 µM; hit rate 0.068% among 330,000;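 active = response, share of CD8 T cells binding vesicles, and their 90th percentile fluorescence all below set limits, cut at about 80% in these data, passing the limit was not always enough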;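 also: values below 100% mean blocked vesicle binding to the CD8+ T cells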
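material = purified 2C TCR transgenic mouse naive CD8+ T cells | controls = Unloaded micro-vesicles (low), QL9 vesicles with 0.7% DMSO (high) | detection = cytometric PE anti-B7-1 and Alexa647 anti-CD8 signals after 1% paraformaldehyde fixation | incubation = binding step 1.5 h, 37 °C, antibody labelling 20 min, ice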
Pemphigus Ab inh: inhibitors of pemphigus antibody binding to human desmoglein-3; P32926; DSG3-coupled beads, scFv-anti-DSG3-GFP binding, flow cytometry; stronger effect = lower value; binding (percent of control), % at 10 µM; hit rate 0.48% among 310,000; AID 588358;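 active = binding more than 3 SD below its plate's average and above zero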
Target sequence (P32926 whole entry, looked up): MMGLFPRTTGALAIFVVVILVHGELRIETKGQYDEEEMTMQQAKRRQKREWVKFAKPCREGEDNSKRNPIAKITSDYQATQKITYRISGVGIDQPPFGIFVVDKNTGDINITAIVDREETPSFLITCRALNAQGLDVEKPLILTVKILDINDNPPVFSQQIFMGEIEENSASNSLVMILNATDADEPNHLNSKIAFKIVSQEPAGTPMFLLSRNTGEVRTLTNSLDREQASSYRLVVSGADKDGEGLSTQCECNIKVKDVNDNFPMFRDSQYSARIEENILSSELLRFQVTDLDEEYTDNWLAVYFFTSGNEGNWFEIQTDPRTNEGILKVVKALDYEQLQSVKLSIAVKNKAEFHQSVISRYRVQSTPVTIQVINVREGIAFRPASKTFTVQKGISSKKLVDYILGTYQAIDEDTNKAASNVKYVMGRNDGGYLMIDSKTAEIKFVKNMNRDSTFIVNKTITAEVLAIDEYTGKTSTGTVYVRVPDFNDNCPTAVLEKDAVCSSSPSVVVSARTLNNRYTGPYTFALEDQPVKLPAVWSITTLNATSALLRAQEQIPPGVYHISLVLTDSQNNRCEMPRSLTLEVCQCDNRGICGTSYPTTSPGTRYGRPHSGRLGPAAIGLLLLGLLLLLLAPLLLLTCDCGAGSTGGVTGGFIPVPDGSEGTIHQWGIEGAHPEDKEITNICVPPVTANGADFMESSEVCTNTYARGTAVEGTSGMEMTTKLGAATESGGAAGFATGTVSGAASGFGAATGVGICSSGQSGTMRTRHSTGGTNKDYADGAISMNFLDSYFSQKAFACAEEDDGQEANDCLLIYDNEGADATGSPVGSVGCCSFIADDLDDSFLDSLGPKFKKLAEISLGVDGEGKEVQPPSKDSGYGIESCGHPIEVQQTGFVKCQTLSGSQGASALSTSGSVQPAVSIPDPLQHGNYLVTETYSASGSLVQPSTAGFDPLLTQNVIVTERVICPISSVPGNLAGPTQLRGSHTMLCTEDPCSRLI
The depositor's hits bear a star; i = inactive; ? = inconclusive; · = no result given; + = active, no number; ! = not confirmed by another sample. Most compounds without a hit are left out; they make up all but 1.6% or so of the library.

SMILES | JMJD2C inh | Arr AP2 block | LANA-H2B inh | HDAC3 inhib | T cell HTS | Pemphigus Ab inh
Cc1ccc(/C=C2/SC(=S)N(C3CCCCC3)C2=O)o1 | 29 | 62* | 0 | -1 | 170 | 89
CCC(=O)OCCNc1cc(SCCC(=O)OC)c2nonc2c1[N+](=O)[O-] | 1 | 32 | -1 | 8 | 199 | 94
CC(C)[C@H](NC(=O)N1c2ccccc2NC(=O)[C@@H]1C(C)C)C(=O)N1CCC(C(=O)O)CC1 | 2 | -2 | 0 | 0 | 30 | ·
COC(=O)c1sc2nc3c(cc2c1N)C(=O)CC(C)(C)C3 | 26 | 10 | 2 | 6 | 509 | 83*
CC(Sc1ncccn1)C(=O)NC1(C#N)CCCCC1 (stereo not drawn) | 13 | -10 | 18* | -2 | 400 | 98
COc1ccc(CN(C)CC(=O)Nc2ccccc2C(F)(F)F)c(OC)c1 | -1 | -18 | -3 | 1 | 283 | 99
Cc1c(CCO)c(=O)n(-c2ccccc2)n1S(=O)(=O)c1ccc(Cl)cc1 | 4 | 11 | 1 | -3 | 216 | 102
COc1ccc2cc(C(=O)COC(=O)COc3ccc4c(C)cc(=O)oc4c3)ccc2c1 | -24 | -4 | -9 | -4 | 238 | 69*
CN(C)c1ccc(/C=N/NC(N)=S)cc1[N+](=O)[O-] | i | 14 | 25* | -4 | 275 | 112
Cc1ccc2nc(SCc3ccccc3)c(C=O)c(=O)n2c1 | 0 | 13 | 0 | -6 | 223 | 53*
COc1ccc(NC(=O)c2ccc(CNc3c(NC4CCCCC4)c(=O)c3=O)cc2)c(OC)c1 | -2 | 10 | -5 | 6 | 320 | -2.5*!
COC(=O)c1ccc(OC(=O)c2cccs2)cc1 | -6 | 17 | 0 | 63* | 195 | 82
O=C(Cn1ncc2c(=O)oc3ccccc3c21)NCC1COc2ccccc2O1 (stereo not drawn) | -2 | 7 | 6 | 7 | 176 | 88*
Cc1ccc(C(=O)NCC(=O)N2CCCN(S(=O)(=O)c3ccc(C)cc3)CC2)cc1 | · | 15 | · | · | · | 102
COc1ccc(OC(C)C(=O)NC2CCCCCC2)cc1 (stereo not drawn) | 8 | -3 | 2 | 0 | 184 | ·
COc1ccc(C(=O)Nc2nnc(S(=O)(=O)N3CCOCC3)s2)cc1 | 1 | 10 | -5 | 0 | 416 | 99
CO/N=C(/COc1ccc(F)cc1)c1ccc(OC)cc1 | 6 | 0 | -2 | 8 | 244 | 72*
O=C(O)CCC(=O)Nc1ccc(/C=C/C(=O)C2CC2)cc1 | -20 | -9 | 0 | 1 | 117 | 99
O=C1O[C@H](CO)[C@@H](O)[C@H](O)[C@H]1O | · | 6 | · | · | · | 100
CC(=O)Oc1ccc(-c2csc(Nc3ccc(S(N)(=O)=O)cc3)n2)cc1 | -3 | 4 | 2 | ? | 188 | 98
CCCCCCN1C=CC(=C/C=C(\C#N)C(=O)OCC)C=C1 | -8 | -8 | -11 | -3 | 98 | 146
COC(=O)c1cccc(NC(=O)Cc2ccc(OC)cc2)c1C | 4 | 4 | -2 | 3 | 586 | 103
Cc1cccc(NC(=O)Nc2cccnc2)c1C | 17 | -10 | 2 | -2 | i | 104
Cc1ccc(Cc2c(C)nc3nc(SCC(=O)NCCCN4CCCCCC4)nn3c2C)cc1 | 5 | · | 1 | 33* | 260 | ·
COc1cc([N+](=O)[O-])cc(/C=N\NC(=O)C2COc3ccccc3O2)c1O (stereo not drawn) | -7 | 4 | -1 | 16 | 544 | 94
SMILES | JMJD2C inh | Arr AP2 block | LANA-H2B inh | HDAC3 inhib | T cell HTS | Pemphigus Ab inh
CCCN1CCN(C(=O)CCc2nnc3ccc(N4CCN(c5cccc(OC)c5)CC4)nn23)CC1 | -1 | 9 | 0 | -4 | 36 | 112
O=C(COC(=O)c1ccco1)NNC(=O)c1ccc(Cl)cc1 | 81* | -10 | 2 | -14 | 222 | 99
CC(C)CCOc1ccc(NC(=O)C2OC3OC(C)(C)OC3C3OC(C)(C)OC23)cc1 (stereo not drawn) | -6 | -8 | 3 | 3 | 686 | ·
C=CC[C@H](CC(=O)N(CCO)Cc1ccccc1)C(=O)N[C@H](COC(=O)[C@@H](CC=C)CC(=O)OC(C)(C)C)Cc1ccccc1 | 3 | 8 | 3 | 30* | 498 | 101
COc1ccc(CC(=O)Nc2cccc(C(=O)NN3C(=O)c4ccccc4C3=O)c2C)cc1 | 3 | 4 | -2 | 0 | 114 | 14*
OCCCc1nc2n(n1)C(c1cccs1)C=C(c1ccccc1)N2 (stereo not drawn) | 3 | · | 68* | -36 | i | ·
CCCn1nc(NC(=O)c2ccncc2)c2cc3ccccc3nc21 | 4 | 6 | 2 | 7 | 181 | 107
Cc1cccc(-n2c(CNC(=O)c3ccc(S(=O)(=O)N4CCCC4)cc3)n[nH]c2=S)c1 | -21 | 15 | -5 | -3 | 82 | 105
Cc1ccc(S(=O)(=O)/N=C2/C=C(Sc3ncn[nH]3)C(=O)c3ccccc32)cc1 | 18 | 43 | -5 | 12 | 810 | 94*
CCC(C(=O)NC1CCCCC1)n1nc(C)c2c(C)n(-c3ccccc3)nc2c1=O (stereo not drawn) | -18 | 12 | 1 | -2 | 403 | 103
O=C1CCCCC1CCc1ccncc1 (stereo not drawn) | · | 12 | · | · | · | 94
CCNC(=S)N=Nc1c(O)[nH]c2ccc([N+](=O)[O-])cc12 | 9 | 9 | -1 | -3 | 982 | 40*
COCCCNC(=O)C1CCC(CNS(=O)(=O)c2ccc3c(c2)CC(C)N3C(=O)C2CC2)CC1 (stereo not drawn) | 22 | 8 | -5 | 0 | 193 | ·
O=C(Nc1sc2c(c1C(=O)NC1CCCCC1)CCC2)c1ccco1 | -22 | 0 | · | · | · | 101
Cc1ccc2c(n1)sc1c(-c3ccc(Br)cc3)c(C#N)c(N)nc12 | 4 | -1 | -1 | 1 | 224 | 74*
Cc1ccc(N2CC(C(=O)Nc3ccc(N4CCOCC4)cc3)CC2=O)cc1C (stereo not drawn) | -12 | -3 | 3 | -5 | 230 | -0.9*
COc1ccc(C)cc1NC(=O)CN1CCN(S(=O)(=O)c2ccc3ccccc3c2)CC1 | 17 | -7 | 5 | 10 | 292 | 95
COC(=O)c1scc(C)c1N/N=C(\C)c1ccc(F)cc1 | 10 | 8 | -3 | -4 | 861 | -28*
Cc1ccccc1NC(=O)Nc1nc2ccc(S(C)(=O)=O)cc2s1 | 2 | 28 | 1 | 0 | 184 | 74*
CN(C)c1ccc(C(=O)/C=C/c2ccccc2)cc1 | 185 | · | -1 | 3 | 193 | 92
CCOC(=O)c1ccc(NC(=O)CN2C(=O)C(CC)SC(CC)C2=O)cc1 (stereo not drawn) | -8 | -1 | 38* | -1 | 187 | 105

Compound activity as filed in PubChem BioAssay.
